Experimental data: ChEMBL document CHEMBL1141025, “Replacing alkyl sulfonamide with aromatic sulfonamide in sulfonamide-type RXR agonists favors switch towards antagonist activity” (Bioorg Med Chem Lett, 2009)
Calls of active or inactive are those of the source. The calls are words filed in the database; no cut-off is given here.

Tests used:
[1] = molecular target: T1, Retinoic acid receptor RXR-alpha (Homo sapiens) (UniProt P19793); test: Agonist activity at RXRalpha expressed in african green monkey COS1 cells by luciferase reporter gene assay relative to LGD1069; format: functional, cell-based; details: COS-1
T1 sequence (whole entry): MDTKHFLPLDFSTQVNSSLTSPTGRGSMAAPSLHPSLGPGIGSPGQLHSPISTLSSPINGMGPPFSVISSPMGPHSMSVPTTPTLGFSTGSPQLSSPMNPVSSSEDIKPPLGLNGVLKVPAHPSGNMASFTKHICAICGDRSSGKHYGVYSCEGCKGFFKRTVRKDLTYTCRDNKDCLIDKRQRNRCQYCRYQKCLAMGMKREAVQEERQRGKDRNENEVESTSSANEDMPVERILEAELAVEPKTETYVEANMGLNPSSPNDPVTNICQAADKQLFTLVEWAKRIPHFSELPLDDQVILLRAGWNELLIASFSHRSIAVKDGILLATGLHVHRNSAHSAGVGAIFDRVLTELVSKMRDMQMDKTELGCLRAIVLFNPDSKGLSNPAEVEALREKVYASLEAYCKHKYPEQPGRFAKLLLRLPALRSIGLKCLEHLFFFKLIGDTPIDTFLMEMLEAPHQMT
Outline: (§1)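 Luciferase reporter gene assay in COS-1 cells. Each subtype's activity is expressed relative to 1 μM LGD1069, an RXR pan-agonist, used as the reference.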

[2] = molecular target: T2, Retinoic acid receptor RXR-beta (Homo sapiens, UniProt P28702); test: Antagonist activity at RXRbeta expressed in african green monkey COS1 cells assessed as inhibition of LGD-1069-induced agonist activity; format: functional, cell-based, COS-1
T2 sequence (P28702 whole entry): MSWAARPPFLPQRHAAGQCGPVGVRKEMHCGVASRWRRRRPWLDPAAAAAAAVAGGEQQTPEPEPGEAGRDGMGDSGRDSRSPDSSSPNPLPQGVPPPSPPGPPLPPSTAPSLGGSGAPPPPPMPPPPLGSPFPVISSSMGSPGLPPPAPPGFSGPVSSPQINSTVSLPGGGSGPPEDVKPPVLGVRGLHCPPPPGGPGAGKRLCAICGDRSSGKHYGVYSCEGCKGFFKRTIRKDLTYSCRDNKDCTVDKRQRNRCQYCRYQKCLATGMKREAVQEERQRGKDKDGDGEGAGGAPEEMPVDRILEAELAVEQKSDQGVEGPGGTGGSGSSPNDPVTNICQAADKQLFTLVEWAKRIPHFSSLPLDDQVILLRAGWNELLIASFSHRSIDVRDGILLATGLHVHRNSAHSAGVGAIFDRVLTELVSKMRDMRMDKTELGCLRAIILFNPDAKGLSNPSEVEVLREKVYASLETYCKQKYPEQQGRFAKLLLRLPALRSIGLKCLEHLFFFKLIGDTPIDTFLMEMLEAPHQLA
Outline: (§2)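 Luciferase reporter gene assay in COS-1 cells measuring inhibition of LGD1069-driven activity. IC50 is taken from full dose–response curves spanning 10^-7 to 10^-5 M.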

[3] = molecular target: T3, Retinoic acid receptor RXR-gamma (Homo sapiens, UniProt P48443); test: Antagonist activity at RXRgamma expressed in african green monkey COS1 cells assessed as inhibition of LGD-1069-induced agonist activity; format: functional, cell-based, COS-1; outline: as §2
T3 sequence (P48443 whole entry): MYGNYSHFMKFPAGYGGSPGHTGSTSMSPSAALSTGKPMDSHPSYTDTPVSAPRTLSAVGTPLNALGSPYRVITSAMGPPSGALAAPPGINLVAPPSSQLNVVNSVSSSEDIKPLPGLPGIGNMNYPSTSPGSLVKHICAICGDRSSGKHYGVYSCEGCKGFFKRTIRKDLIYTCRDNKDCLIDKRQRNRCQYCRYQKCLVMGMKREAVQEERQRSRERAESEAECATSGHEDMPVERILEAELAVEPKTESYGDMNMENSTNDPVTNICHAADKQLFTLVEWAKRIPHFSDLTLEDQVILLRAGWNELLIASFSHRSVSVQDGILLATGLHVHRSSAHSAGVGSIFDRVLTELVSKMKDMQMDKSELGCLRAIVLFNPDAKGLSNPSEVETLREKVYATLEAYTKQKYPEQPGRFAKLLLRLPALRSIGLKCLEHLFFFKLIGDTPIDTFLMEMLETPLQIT

[4] = molecular target: T4, Retinoic acid receptor RXR-gamma (Homo sapiens) (UniProt P48443); test: Agonist activity at RXRgamma expressed in african green monkey COS1 cells by luciferase reporter gene assay relative to LGD1069; format: functional, cell-based; details: COS-1; outline: as §1
T4 sequence (whole entry): T3 sequence (P48443 whole entry)

[5] = molecular target: T5, Retinoic acid receptor RXR-beta (Homo sapiens) (UniProt P28702); test: Agonist activity at RXRbeta expressed in african green monkey COS1 cells by luciferase reporter gene assay relative to LGD1069; format: functional, cell-based; details: COS-1; outline: as §1
T5 sequence (whole entry): T2 sequence (P28702 whole entry)

[6] = molecular target: T6, Retinoic acid receptor RXR-alpha (Homo sapiens, UniProt P19793); test: Antagonist activity at RXRalpha expressed in african green monkey COS1 cells assessed as inhibition of LGD-1069-induced agonist activity; format: functional, cell-based, COS-1
T6 sequence (P19793 whole entry): T1 sequence (whole entry)

Activity [1]	IC50 [2] [µM]	IC50 [3] [µM]	Activity [4]	Activity [5]	IC50 [6] [µM]	SMILES
inactive	3	3.8	inactive	inactive	5.2	Cc1ccc(S(=O)(=O)N(c2ccc3c(c2)C(C)(C)CCC3(C)C)c2ccc(C(=O)O)cn2)cc1
inactive	0.75	2.7	inactive	inactive	3.2	CC1(C)CCC(C)(C)c2cc(N(c3ccc(C(=O)O)cn3)S(=O)(=O)c3ccc(C(F)(F)F)cc3)ccc21
inactive	3.9	6.6	inactive	inactive	2.7	COc1ccc(S(=O)(=O)N(c2ccc3c(c2)C(C)(C)CCC3(C)C)c2ccc(C(=O)O)cn2)cc1
inactive	0.87	4.5	inactive	inactive	4.1	CC1(C)CCC(C)(C)c2cc(N(c3ccc(C(=O)O)cn3)S(=O)(=O)c3ccc(Cl)cc3)ccc21

More lines, now with the values behind:

SMILES	Activity [1]	IC50 [2] [µM]	IC50 [3] [µM]	Activity [4]	Activity [5]	IC50 [6] [µM]
CC1(C)CCC(C)(C)c2cc(N(c3ccc(C(=O)O)cn3)S(=O)(=O)c3ccc([N+](=O)[O-])cc3)ccc21	inactive	> 10	> 10	inactive	inactive	> 10
CCCCS(=O)(=O)N(c1ccc2c(c1)C(C)(C)CCC2(C)C)c1ccc(C(=O)O)cn1	–	> 10	> 10	–	–	> 10
CN1c2ccc([N+](=O)[O-])cc2N=C(c2ccc(C(=O)O)cc2)c2cc3c(cc21)C(C)(C)CCC3(C)C	–	0.044	0.38	–	–	–
CC1(C)CCC(C)(C)c2cc(N(c3ccc(C(=O)O)cn3)S(=O)(=O)c3ccccc3)ccc21	inactive	> 10	> 10	inactive	inactive	> 10
